Results on 37 variants are retold here after the RNAGym collection of RNA variant scans (doi:10.1126/science.aae0568).

B1: tRNA (parent)
chain: GUUCCGUUGGCGUAAUGGUAACGCGUCUCCCUCCUAAGGAGAAGACUGCGGGUUCGAGUCCCGUACGGAACG

Variants at the floor of the assay were thinned out.

In the data set the parent is B1. The data set can be described thus: yeast fitness relative to wild type (ratio to wild type); higher = fitter; tRNA-Arg(CCU), competitive growth, 37 C, YPD. Put shortly:
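Amplicons of the tRNA-Arg(CCU) gene were sequenced, 100-nucleotide paired-end, from the start population and from each end population of a pooled yeast competition. The competition, in six parallel replicates, lasted 24 hours in YPD at 37°C. Fitness relative to wild type was calculated from changes in genotype frequencies. Genotypes had to have ≥ 100 starting reads, and estimates < 0.5 were set to 0.5.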
GUUCCGUUGGCGUAAUGGUAACGCGUCUCCCUCCUAAGGAGAAGACUGCGGGUUCGAGUUCCGUACGCAACG [C60U G68C]: the yeast fitness came out at 0.752.
Next, GUUCCGUUGGCGUAAUGGUAACGCGCCUCCCUCCUAAGGAGAAGACUGCGGGUUCGAGUCCCGUAUGGAACG [U26C C66U]: 0.823; GUUCCGUAGGCGUAUUGGUAACGCGUCUCCCUCCUAAGGAGAAGACUGCGGGUUCGAGUCCCGUACGGAACG [U8A A15U]: 0.587.
As to GUUCAGUUGGGGUAAUGGUAACGCGUCUUCCUCCUUAGGAGAAGACUGCCGGUGCGAGUCCCGUACGGAACG [C5A C11G C29U A36U G50C U54G], the yeast fitness is not above 0.5.
Turning to GUUCCGUUGGCGUAAUGGAAACGCGUAUCCCUCCUAAGGAGAAGACUGCGGGUUCGAGUCCCGUACGGAACG [U19A C27A], the yeast fitness turned out to be 0.775.
In the case of GUUCCGUUGGCGUAAUGGUAACGCGUCUCCGUCCUAAGGAGAUGAGUGCGGGUUCGAGUCCCGUACGGAACG [C31G A43U C46G] it was 0.586.
As to GUUCCGUUGGGGUAAAGGUAACGCGUCUCCCUCCUAAGGAGAAGACUGAGGGUUCGAGUCCCGUACGGAACG [C11G U16A C49A], the yeast fitness is not above 0.5.
As to GUUCCGUCGGCGUAAUGGUAACGCGUUUCCCUCCUAAGGAGAAGACUGCGGGUUCGAGUCCGGUACGGAACG [U8C C27U C62G], the yeast fitness was not above 0.5.
In the case of GUUCCGUUGGCAUAAUGGUAACGCGUCUCCCUCCUGAGGAGAAGACGGCGGGUUCGAGUCCCGUACGGAACG [G12A A36G U47G] it was 0.584.
Next, GUUCCGUUGGCGUAAUGGUAACGCGUCUCCGUCCUAAGGAGAAGACUGCGGGUUCGAGUCCCGCACGGAACG [C31G U64C]: 0.777; GUUCCGUUGGCGUAAUGGUAACGCGUGUCCCUCCUAAGGAGUAGACUGUGGGUUCGAGUCCCGUACGGAACG [C27G A42U C49U]: 0.58.
In the case of GUUCCGUUGGCGUAAUGGUUACGCGCCUCACUCCUAAGGAGAAGACUGCGGGUUCGAGUCCCGUACGGAACG [A20U U26C C30A] it was not above 0.5; in that of GUUCCGUUGGCGUAAUGGUAACGCGUCUACCUCCUAAAGAGAAGACUGCGGGUUCGAGUCCCGUACGGAACG [C29A G38A], 0.764.
Take GUUCCGUUGGCGUAAUGGUAACGCGUCUCCCUCCUAAGGAGAAGACUGCGGGUUGGAGUCGCGUACGGAACG [C55G C61G]: the yeast fitness is not above 0.5.
For the variant GUUCCGUUGGAGUAAUGGUAACGCGUAUUCCUCCUAAGGAGAAGACUGCGGGUUCGAAUCCCGUACGGAACG [C11A C27A C29U G58A], the yeast fitness was not above 0.5.
Next, GUUCCGUUGGCGUAAUGGUAACCCGUCUCCCUCCUAUGGAGAAGACCGCGGGUCCGAGUCCCGUAUGGAACG [G23C A37U U47C U54C C66U]: not above 0.5.
In the case of GUUCGGUUGGCGUAAUGGCAACGCGUCUCCCUCCUAAGGAGAAGACUGCGGGUUCGAGUCCCGUACGGAACG [C5G U19C] it was 0.997.
In the case of GUUGCGUUGGAGUAAUGGCAACCCGUCUCCCUCCUAAGGAGAAGACUGCGGGUUCGAGUCCCGUACGGAACG [C4G C11A U19C G23C] it was 0.524; in that of GUUAGGUAGGCGUAAUGGUAACGCGUCUCACUCCUAAGGAGAAGACUGCGGGUUCGAGUCCAGUACGGAACG [C4A C5G U8A C30A C62A], not above 0.5.
Consider GUUCCGUUGGCGUAAUGGUAACGCGUCUCCCUUCUAAGGAGAAGACUGCGGGUUCGAGACCCGUACGGAGCG [C33U U59A A70G], for which the yeast fitness was not above 0.5.
For GUUCCGGUGGCGUUAUGGAAAUGCGUCUCCCUCCUAAGGAGAAGACUGCGGGUUCGAGUGCCGUACGGAACG [U7G A14U U19A C22U C60G], the yeast fitness was not above 0.5.
In the case of GUUCCGUUGGCGUAAUGGUAAGGCGGGUCCCUCCUAAGGAGAAGACUGCGGGAUCGAGUCCCGUACGGAACG [C22G U26G C27G U53A] it was not above 0.5; in that of GUUCCGUUGGCGUAAAAGUAACGCGUCUCCCUCCUAAGGAGAAGACUGCGGGUUCGGGUCCCGUAUGGAACG [U16A G17A A57G C66U], not above 0.5.
Next, GUUCCGAGGGCGUAAUGGUAACGCGUCUCCCUCAUAAGGAGAAGACUGCGGGUUCGACUCCAGUACGGCACG [U7A U8G C34A G58C C62A A69C]: not above 0.5; GUUCCGUUGGCGUAAUGGUAGUGCGUCUCCCUCCUAAGGAGAAGACUGCGGGUUCGAGUCCCGUAUGCAACG [A21G C22U C66U G68C]: not above 0.5.
Next, GUUCCGUUGGCGUAAUGGUAACGCGAUUCCCUGCUUAGGAGAAGACUGCAGGUUCGAGUCCCGUACGGAACG [U26A C27U C33G A36U G50A]: not above 0.5; GUUCCGUUGGCGUACUGGUAACGCGUCUCCCUCCUAAGGAGAAGACUGCGGGUUCACGUCCCGUACGGAACG [A15C G56A A57C]: not above 0.5.
Turning to GUUCCGUUGGCGUAAUGGCAACGCGUCUCCCUCCUAAGGAGACGACUGCGGGUUCGAGUCCCGUACGGAACG [U19C A43C], the yeast fitness was 0.907.
In the case of GUUCCGUUGGCGUAAUAGUGACGCGUCACCCUCCAAAGGAGAAGACUGCGGGUUCGAGUCCCGUACGGAACG [G17A A20G U28A U35A] it was 0.561; in that of GUUCCGUUGGCGUAAUGGUAACGCGUCUCCCUCCGAAGGAGAAGACUGCGGGUUCGAGUCCCGUGCGGAACG [U35G A65G], 0.573; in that of GCUCCGUUGGCGUAAUGGUAACGCGUCUCCCUCCUAAGGAGAAGACUGCGGGUUCGAGUCCCGUACGGCACG [U2C A69C], 0.872.
Next, GUUCCGUUGGCGUAAUGGUAACGCGUCUCCCUCCUAAGGCGAAGACUGCGGGUUCGAGUCCUGUACGGAACG [A40C C62U]: 0.863.
For GUUCCGUUGGCGUAAUGGUACCAUGUCUCCUUCCUAAGGAGAAGACUGUGGGUUCGAGUCCCGUACGGAACG [A21C G23A C24U C31U C49U], the yeast fitness is not above 0.5.
Next, GUUCCGGUGGCGUAAUGGUAACGCGUCUCCCCCGUAAGGAGAUGACUGCGGGUUCGAGUCCCGUACGGAACG [U7G U32C C34G A43U]: not above 0.5.
In the case of GUUCCCUCGGCGUAAUGGUAACGCGUCUCCCUCCUAAGGACAAGACUGCGGGUUCGAGUCCCGUACGGAACG [G6C U8C G41C] it was not above 0.5.
Consider GUUCCGUUGGAGUAAUGGUAACGCGUCUCCCUCCUAAGGAGAAGACUGCGGGUUCGAGUCCAGUCCGGAACG [C11A C62A A65C], for which the yeast fitness is not above 0.5.
Next, GUUCCGUUGGCGUAAUGGAAACGCGACUCCCUCCUAAGGAGAAGACUGCGGGUUCGAGUCCCGUAAGGAACG [U19A U26A C66A]: 0.585.
